Active and inactive are the calls of the source. No cut-off for these calls is given here.
Columns and labels:
[1] = target: T1, Amine oxidase [flavin-containing] A (Homo sapiens, UniProt P21397); assay: Inhibition of recombinant MAO-A (unknown origin) at 20 uM preincubated for 30 mins followed substrate addition by Amplex Red reagent based fluorescence analysis relative to control
T1 sequence (P21397 whole entry): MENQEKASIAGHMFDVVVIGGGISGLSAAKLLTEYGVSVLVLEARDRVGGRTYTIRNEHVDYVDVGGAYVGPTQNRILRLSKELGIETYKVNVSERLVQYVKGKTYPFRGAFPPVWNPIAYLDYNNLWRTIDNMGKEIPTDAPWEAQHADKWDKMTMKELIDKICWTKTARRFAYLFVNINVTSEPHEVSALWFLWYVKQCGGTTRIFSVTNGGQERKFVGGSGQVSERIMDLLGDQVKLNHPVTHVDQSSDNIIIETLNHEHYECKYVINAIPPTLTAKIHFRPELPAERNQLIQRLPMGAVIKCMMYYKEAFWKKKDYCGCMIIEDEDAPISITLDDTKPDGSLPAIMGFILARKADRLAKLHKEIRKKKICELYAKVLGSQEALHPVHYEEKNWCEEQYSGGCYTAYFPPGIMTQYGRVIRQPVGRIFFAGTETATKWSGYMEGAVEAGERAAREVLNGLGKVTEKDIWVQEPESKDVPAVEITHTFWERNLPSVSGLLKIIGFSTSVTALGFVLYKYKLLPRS
Method in brief: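 Recombinant MAO enzyme preincubated with compound 30 min at 37 °C; substrate, HRP and Amplex Red working solution then added; H2O2 formation read at 37 °C by fluorescence, ex 545/em 590 nm. Screening at 20 μM as % inhibition versus control; IC50 only for compounds above 50% inhibition at 20 μM; triplicate (n = 3).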

[2] = target: T2, Acetylcholinesterase (Homo sapiens, UniProt P22303); assay: Reversible inhibition of AChE (unknown origin) assessed as residual activity at 10 times IC50 incubated for 30 mins by dilution method relative to control
Method in brief: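 Samples then diluted 100-fold with substrate, giving final inhibitor levels of 0.1× and 1× IC50. Recovered activity measured relative to control; triplicate.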

[3] = target: T3, Amine oxidase [flavin-containing] B (Homo sapiens, UniProt P27338); assay: Reversible inhibition of MAO-B (unknown origin) assessed as residual activity at 10 times IC50 incubated for 30 mins by dilution method relative to control; conditions: 0.5 h
T3 sequence (P27338 whole entry): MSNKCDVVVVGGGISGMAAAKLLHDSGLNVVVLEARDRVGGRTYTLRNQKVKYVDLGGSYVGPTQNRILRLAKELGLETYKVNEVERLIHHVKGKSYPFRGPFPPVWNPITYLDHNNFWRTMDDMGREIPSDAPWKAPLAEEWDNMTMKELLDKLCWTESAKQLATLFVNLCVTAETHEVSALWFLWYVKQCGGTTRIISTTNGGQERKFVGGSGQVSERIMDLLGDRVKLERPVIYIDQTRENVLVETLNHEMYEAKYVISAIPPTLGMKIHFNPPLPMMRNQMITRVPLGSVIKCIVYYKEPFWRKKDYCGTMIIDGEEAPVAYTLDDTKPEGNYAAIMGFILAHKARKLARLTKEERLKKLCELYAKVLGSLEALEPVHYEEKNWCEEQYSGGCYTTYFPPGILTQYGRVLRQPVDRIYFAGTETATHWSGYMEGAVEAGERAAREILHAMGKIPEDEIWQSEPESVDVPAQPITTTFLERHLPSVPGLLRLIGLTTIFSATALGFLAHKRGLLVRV

[4] = tested on: SH-SY5Y; assay: Cytotoxicity against human SH-SY5Y cells assessed as cell viability at 5 uM by MTT assay relative to control; format: functional; conditions: read-out: Activity
Method in brief: (§1)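 SH-SY5Y cells (DMEM/F-12 with 10% FBS, 1% horse serum, 1% penicillin) preincubated 24 h with compound at 1, 5 or 25 μM; MTT converted to formazan, solubilised in DMSO, absorbance read at 595 nm; viability expressed as percentage of untreated control.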

[5] = target: T2, Acetylcholinesterase; assay: Mixed type inhibition of AChE (unknown origin) by Lineweaver-Burk plot analysis
Method in brief: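 Ellman-based AChE kinetics run at several substrate concentrations and several final inhibitor concentrations. Mode of inhibition assigned from double-reciprocal Lineweaver–Burk plots.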

[6] = target: T4, Cholinesterase (Homo sapiens, UniProt P06276); assay: Inhibition of recombinant BuChE (unknown origin) using BTCI as substrate at 20 uM preincubated for 30 mins followed by substrate addition by TECAN multiplate reader analysis relative to control
Method in brief: (§2)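 Ellman method as for AChE, using butyrylcholinesterase with BTCI as substrate. Enzyme and compound preincubated 30 min at 37 °C in a CO2 incubator, then DTNB and BTCI added; absorbance read at 417 nm. Screening at 20 μM as % inhibition; IC50 for compounds exceeding 50% inhibition at 20 μM. Triplicate.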

[7] = target: T3, Amine oxidase [flavin-containing] B; assay: Inhibition of recombinant MAO-B (unknown origin) preincubated for 30 mins followed substrate addition by Amplex Red reagent based fluorescence analysis
[8] = target: T4, Cholinesterase; assay: Inhibition of recombinant BuChE (unknown origin) using BTCI as substrate preincubated for 30 mins followed by substrate addition by TECAN multiplate reader analysis; method in brief: as §2
[9] = tested on: SH-SY5Y; assay: Cytotoxicity against human SH-SY5Y cells assessed as cell viability at 25 uM by MTT assay relative to control; format: functional; conditions: read-out: Activity; method in brief: as §1
[10] = tested on: SH-SY5Y; assay: Inhibition of ROS production in human SH-SY5Y cells assessed as intracellular ROS level at 25 uM incubated for 24 hrs by DCF-DA staining based fluorescence analysis relative to control; format: functional
Method in brief: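 Cultured SH-SY5Y cells exposed to compound (1, 5, 25 μM) for 24 h; intracellular ROS detected with DCF-DA, which is converted to fluorescent 2,7-DCF, read at ex 478/em 518 nm. Inhibition is expressed relative to control. Mean ± SD of triplicate or more independent experiments.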

[11] = target: Amyloid-beta precursor protein (Homo sapiens) (UniProt P05067); assay: Inhibition of self-induced amyloid beta (1 to 42 residues) (unknown origin) aggregation at 20 uM incubated at 48 hrs by fluorimetry-based thioflavin T assay
Method in brief: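 Aβ1-42 pretreated with HFIP (1 mg mL−1) and dried, then incubated with compound (20 μM) at 37 °C for 24 h; an aliquot transferred and incubated further to 48 h. Glycine–NaOH buffer pH 8.0 with 5 μM ThT added; fluorescence read at 440–485 nm. % inhibition calculated against the Aβ-only control taken as 0%.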

[12] = tested on: SH-SY5Y; assay: Cytotoxicity against human SH-SY5Y cells assessed as reduction in cell viability at 1 to 25 uM by MTT assay; format: functional, cell-based; conditions: dose 1-25 µM; method in brief: as §1
[13] = target: T3, Amine oxidase [flavin-containing] B; assay: Reversible inhibition of MAO-B (unknown origin) assessed as residual activity at 0.1 times IC50 incubated for 30 mins by dilution method relative to control; conditions: 0.5 h
[14] = tested on: SH-SY5Y; assay: Neuroprotective activity against 6-OHDA-induced cytotoxicity in human SH-SY5Y cells assessed as cell viability at 1 uM incubated for 24 hrs followed by exposure to 6-OHDA by MTT assay relative to control; format: functional; conditions: read-out: Activity
Method in brief: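 SH-SY5Y cells treated with compound (1, 5, 25 μM) and challenged with 6-OHDA; cultured 24 h at 37 °C under humidified 5% CO2. Viability measured by MTT as formazan absorbance at 594 nm and expressed relative to control.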

T4 sequence (P06276 whole entry): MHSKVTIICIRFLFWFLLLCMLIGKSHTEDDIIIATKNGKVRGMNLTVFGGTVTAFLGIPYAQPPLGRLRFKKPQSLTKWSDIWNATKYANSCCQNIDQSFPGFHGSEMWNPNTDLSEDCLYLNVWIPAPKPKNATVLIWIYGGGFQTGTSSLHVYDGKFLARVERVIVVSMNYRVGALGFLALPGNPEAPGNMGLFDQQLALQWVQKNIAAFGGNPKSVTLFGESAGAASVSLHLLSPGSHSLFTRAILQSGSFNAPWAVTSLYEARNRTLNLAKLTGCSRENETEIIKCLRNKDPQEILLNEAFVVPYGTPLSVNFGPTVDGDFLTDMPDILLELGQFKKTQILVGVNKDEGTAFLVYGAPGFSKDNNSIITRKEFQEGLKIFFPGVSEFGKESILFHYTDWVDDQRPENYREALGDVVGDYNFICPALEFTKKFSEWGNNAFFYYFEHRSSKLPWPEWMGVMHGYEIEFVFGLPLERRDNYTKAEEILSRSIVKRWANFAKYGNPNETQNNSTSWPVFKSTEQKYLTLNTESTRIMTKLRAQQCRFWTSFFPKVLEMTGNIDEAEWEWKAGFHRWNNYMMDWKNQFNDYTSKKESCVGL
T2 sequence (P22303 whole entry): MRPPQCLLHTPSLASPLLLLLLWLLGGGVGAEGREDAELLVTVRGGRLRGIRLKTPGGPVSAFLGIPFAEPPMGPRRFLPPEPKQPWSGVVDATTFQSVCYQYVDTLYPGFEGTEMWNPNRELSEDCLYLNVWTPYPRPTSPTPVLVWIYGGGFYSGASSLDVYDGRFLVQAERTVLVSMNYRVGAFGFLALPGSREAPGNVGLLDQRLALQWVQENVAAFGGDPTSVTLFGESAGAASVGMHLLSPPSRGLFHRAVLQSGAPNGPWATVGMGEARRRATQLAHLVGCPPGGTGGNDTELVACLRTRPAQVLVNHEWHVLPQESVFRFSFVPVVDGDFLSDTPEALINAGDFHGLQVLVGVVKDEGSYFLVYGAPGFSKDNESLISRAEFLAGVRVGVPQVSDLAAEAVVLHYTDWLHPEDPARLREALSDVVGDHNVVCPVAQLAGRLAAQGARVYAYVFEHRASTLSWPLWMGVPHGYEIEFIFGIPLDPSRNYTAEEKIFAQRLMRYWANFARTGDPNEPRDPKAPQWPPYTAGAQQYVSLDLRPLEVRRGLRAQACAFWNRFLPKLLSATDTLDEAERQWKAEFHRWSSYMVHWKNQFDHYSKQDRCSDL
Amyloid-beta precursor protein (Homo sapiens), sequence (P05067 whole entry, the tested form may be a part): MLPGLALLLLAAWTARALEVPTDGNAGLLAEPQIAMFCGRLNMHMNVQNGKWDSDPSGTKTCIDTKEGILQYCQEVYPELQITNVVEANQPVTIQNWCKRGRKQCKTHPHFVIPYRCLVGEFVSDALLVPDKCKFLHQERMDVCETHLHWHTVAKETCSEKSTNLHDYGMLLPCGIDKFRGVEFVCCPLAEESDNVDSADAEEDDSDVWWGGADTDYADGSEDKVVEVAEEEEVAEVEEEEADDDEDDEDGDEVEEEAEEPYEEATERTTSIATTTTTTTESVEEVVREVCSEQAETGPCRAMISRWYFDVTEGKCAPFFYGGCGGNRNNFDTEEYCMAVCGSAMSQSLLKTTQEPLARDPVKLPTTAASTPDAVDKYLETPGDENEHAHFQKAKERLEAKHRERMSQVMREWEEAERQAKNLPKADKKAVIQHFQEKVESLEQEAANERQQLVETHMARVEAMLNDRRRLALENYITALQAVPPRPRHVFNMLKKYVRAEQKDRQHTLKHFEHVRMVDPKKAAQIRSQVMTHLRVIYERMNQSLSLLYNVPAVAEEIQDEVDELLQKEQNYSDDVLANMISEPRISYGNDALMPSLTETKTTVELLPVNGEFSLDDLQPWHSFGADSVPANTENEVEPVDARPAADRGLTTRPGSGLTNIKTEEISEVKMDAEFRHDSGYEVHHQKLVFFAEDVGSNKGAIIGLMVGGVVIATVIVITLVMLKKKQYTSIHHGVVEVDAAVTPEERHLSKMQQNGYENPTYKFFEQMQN

## C#CCCCOc1ccc(-c2cc(=O)c3ccccc3o2)cc1CN1CCCCC1
[1]
  inhibition at 20 µM: 0.23%
[2]
  Activity: 28.9%
[3]
  Activity: 27.8%
[4]
  viability at 5 µM: 97.4%
[5]
  inhibition: Active
[6]
  inhibition: 87.9%
[7]
  IC50: 12.3 µM
[8]
  IC50: 11 µM
[9]
  viability at 25 µM: 88.3%
[10]
  inhibition at 25 µM: 34.8%
[11]
  inhibition: 32.2%
[12]
  Activity: Not toxic
[13]
  Activity: 71.4%
[14]
  viability at 1 µM: 55.1%
